The record followed here is ChEMBL document CHEMBL5104176 (J Med Chem, 2022).

Calls of active or inactive are those of the source. No cut-off for these calls is given here.

Assay [1] deals with D(2) dopamine receptor (Homo sapiens, UniProt P14416). The assay is described as follows: Displacement of [3H]N-methylspiperone from human D2L receptor expressed in HEK293T cell membrane incubated for 1 hr by MicroBeta scintillation counting method. The class given is cell membranes. In outline:
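Membranes from stably transfected HEK293 cells (hD2L, hD3 or hD4.4), 20 μg (D2, D3) or 30 μg (D4) protein/well. Incubated 1 h at room temperature in EBSS binding buffer, pH 7.4, with 0.4 nM [3H]N-methylspiperone and 10 half-log dilutions in triplicate. 10 μM (+)-butaclamol defines nonspecific binding. GF filtration, scintillation counting.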

Assay [2] concerns the target D(3) dopamine receptor (Homo sapiens, UniProt P35462). Nature of the assay: Displacement of [3H]N-methylspiperone from human D3R receptor expressed in HEK293T cell membrane incubated for 1 hr by MicroBeta scintillation counting method. The class given is cell membranes. In outline:
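Membranes from stably transfected HEK293 cells (hD2L, hD3 or hD4.4), 20 μg (D2, D3) or 30 μg (D4) protein/well. Incubated 1 h at room temperature in EBSS binding buffer, pH 7.4, with 0.4 nM [3H]N-methylspiperone and 10 half-log dilutions in triplicate. 10 μM (+)-butaclamol defines nonspecific binding. GF filtration, scintillation counting. Ki by Cheng–Prusoff from ≥3 experiments; selectivity is the Ki ratio.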

In assay [3] the target is T1, D(4) dopamine receptor (Homo sapiens, UniProt P21917).
T1 sequence (P21917 whole entry): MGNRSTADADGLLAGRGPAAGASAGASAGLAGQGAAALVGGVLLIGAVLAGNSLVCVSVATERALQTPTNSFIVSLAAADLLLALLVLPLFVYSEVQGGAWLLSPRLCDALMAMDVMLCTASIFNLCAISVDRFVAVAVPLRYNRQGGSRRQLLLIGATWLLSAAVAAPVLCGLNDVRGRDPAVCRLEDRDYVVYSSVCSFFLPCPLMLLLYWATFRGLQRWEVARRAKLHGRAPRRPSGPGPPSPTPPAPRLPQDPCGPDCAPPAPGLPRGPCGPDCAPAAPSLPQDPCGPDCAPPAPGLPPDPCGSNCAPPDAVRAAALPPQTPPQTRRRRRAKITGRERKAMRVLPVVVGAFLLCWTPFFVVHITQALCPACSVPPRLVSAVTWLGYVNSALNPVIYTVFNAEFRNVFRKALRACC
Nature of the assay: Displacement of [3H]N-methylspiperone from human D4.4 receptor expressed in HEK293T cell membrane incubated for 1 hr by MicroBeta scintillation counting method. The format is cell membranes.

For assay [4], the target named is T1, D(4) dopamine receptor. Nature of the assay: Antagonist activity at D4R (unknown origin) expressed in human HEK293T cells assessed as inhibition of dopamine-induced G0 protein activation pretreated for 10 mins followed by dopamine addition and measured after 2.5 mins by BRET assay. The class given is functional, cell-based.
In assay [5] the target is T1, D(4) dopamine receptor. The assay is described as follows: Antagonist activity at D4R (unknown origin) expressed in human HEK293T cells assessed as inhibition of dopamine-induced Gi protein activation pretreated for 10 mins followed by dopamine addition and measured after 2.5 mins by BRET assay. The format is functional, cell-based.
Assay [6] addresses T1, D(4) dopamine receptor. The assay is described as follows: Antagonist activity at D4R (unknown origin) expressed in human HEK293T cells assessed as inhibition of dopamine-induced beta arrestin-2 recruitment pretreated for 10 mins followed by dopamine addition and measured after 2.5 mins by BRET assay. The format is functional, cell-based.
In assay [7] the target is T2, D(4) dopamine receptor (Homo sapiens) (UniProt P21917).
T2 sequence (whole entry): T1 sequence (P21917 whole entry)
The assay is described as follows: Agonist activity at D4R (unknown origin) expressed in human HEK293T cells assessed as G0 protein activation measured after 2.5 mins by BRET assay relative to control. The format is functional, cell-based. The essentials: (§1)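 Transiently transfected HEK293T cells (15 μg plasmid cDNA, polyethyleneimine, 6 h, assayed after 48 h). Gαi1 or GαoA fused to RLuc8 and Gγ2 to mVenus for G protein activation; D4 receptor fused to RLuc8 and β-arrestin to mVenus for recruitment. About 2×10^5 cells/well in PBS with 0.1% glucose and 200 μM Na bisulfite. Coelenterazine H 5 μM. Read 530/485 nm; RLuc8-only background subtracted.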

In assay [8] the target is T2, D(4) dopamine receptor (Homo sapiens). Nature of the assay: Agonist activity at D4R (unknown origin) expressed in human HEK293T cells assessed as Gi protein activation measured after 2.5 mins by BRET assay relative to control. The class given is functional, cell-based. In outline:
as §1

The target is the same in assay [9]. Nature of the assay: Agonist activity at D4R (unknown origin) expressed in human HEK293T cells assessed as beta arrestin-2 recruitment measured after 2.5 mins by BRET assay relative to control. The class given is functional, cell-based. The essentials: as §1
Assay [10] in a line: Selectivity ratio of Ki for displacement of [3H]N-methylspiperone from human D3R expressed in HEK293T cell membrane to Ki for displacement of [3H]N-methylspiperone from human D4.4 receptor expressed in HEK293T cell membrane.
Assay [11] in a line: Selectivity ratio of Ki for displacement of [3H]N-methylspiperone from human D2L receptor expressed in HEK293T cell membrane to Ki for displacement of [3H]N-methylspiperone from human D4.4 receptor expressed in HEK293T cell membrane.
Assay [12] concerns the target T1, D(4) dopamine receptor. The assay is described as follows: Displacement of [3H]7-OH-DPAT from human D4.4 receptor expressed in HEK293T cell membrane incubated for 1.5 hrs by MicroBeta scintillation counting method. The format is cell membranes. The essentials:
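Fresh membranes from HEK293 cells stably expressing hD4.4 (about 50–60 μg protein/well) in 50 mM Tris, 10 mM MgCl2, 1 mM EDTA, pH 7.4. Radioligand was 3 nM final; incubation 1.5 h at room temperature. Nonspecific binding was set with 10 μM (+)-butaclamol; DMSO was 3% final. Ten half-log dilutions were run in triplicate, then filtered. Ki came from IC50 by Cheng–Prusoff, from at least three independent experiments.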

Assay [13] concerns the target T1, D(4) dopamine receptor. The assay is described as follows: Agonist activity at D4R (unknown origin) expressed in human HEK293T cells assessed as beta arrestin-2 recruitment measured after 2.5 mins by BRET assay. The class given is functional, cell-based. In outline: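 HEK293T cells transiently co-transfected with D4 receptor–RLuc8 and β-arrestin–mVenus using PEI, then harvested after 48 h. Cells were resuspended in PBS with 0.1% glucose and 200 μM Na bisulfite, at about 2×10^5 cells/well. Coelenterazine H (5 μM) was added, and ligands 2 min later. Emission was read at 485 and 530 nm 2.5 min after ligand. Net BRET was taken after subtracting the RLuc8-alone background; dose–response curves were fitted.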

Assay [14] relates to T98G. Nature of the assay: Cytotoxicity against human T98G cells assessed as reduction in cell viability at 5 to 50 uM incubated for 24 hrs by MTS assay. The format is functional, cell-based. Conditions: dose 5-50 µM. The essentials:
(§2)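 Cells seeded at 5,000/well and grown to 80% confluence: T98 and U251 in EMEM with 10% serum; GSC#83 as spheres in serum-free DMEM/F12 with EGF and bFGF. Treated 24 h at 5–50 μM in DMSO, with a DMSO vehicle control. MTS reagent added and formazan absorbance read at 490 nm. n = 6; two-way ANOVA.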

Assay [15] relates to U-251. Nature of the assay: Cytotoxicity against human U-251 cells assessed as reduction in cell viability at 5 to 50 uM incubated for 24 hrs by MTS assay. The format is functional, cell-based. The conditions noted are these: dose 5-50 µM. The essentials:
as §2

In assay [16] the test system is GSC#83. Nature of the assay: Cytotoxicity against human GSC#83 cells assessed as reduction in cell viability at 5 to 50 uM incubated for 24 hrs by MTS assay. The format is functional, cell-based. The conditions noted are these: dose 5-50 µM. In outline: as §2
Assay [17] has as its system T98G. The assay is described as follows: Cytotoxicity against human T98G cells assessed as reduction in cell viability at 10 uM incubated for 24 hrs by MTS assay. The format is functional, cell-based. The essentials:
as §2

Assay [18] has as its system U-251. Nature of the assay: Cytotoxicity against human U-251 cells assessed as reduction in cell viability at 10 uM incubated for 24 hrs by MTS assay. The class given is functional, cell-based. In outline: as §2
The test system of assay [19] is GSC#83. Nature of the assay: Cytotoxicity against human GSC#83 cells assessed as reduction in cell viability at 10 uM incubated for 24 hrs by MTS assay. The format is functional, cell-based. In outline: as §2
The target in assay [20] is T1, D(4) dopamine receptor. Nature of the assay: Partial agonist activity at D4R (unknown origin) expressed in human HEK293T cells assessed as G0 protein activation measured after 2.5 mins by BRET assay. The format is functional, cell-based. In outline:
as §1

The target in assay [21] is T2, D(4) dopamine receptor (Homo sapiens). The assay is described as follows: Partial agonist activity at D4R (unknown origin) expressed in human HEK293T cells assessed as G0 protein activation measured after 2.5 mins by BRET assay relative to control. The format is functional, cell-based. Conditions: filed as partial agonist. In outline: as §1
Assay [22] has as its target T1, D(4) dopamine receptor. Nature of the assay: Partial agonist activity at D4R (unknown origin) expressed in human HEK293T cells assessed as Gi protein activation measured after 2.5 mins by BRET assay. The format is functional, cell-based. In outline:
as §1

The target of assay [23] is T2, D(4) dopamine receptor (Homo sapiens). The assay is described as follows: Partial agonist activity at D4R (unknown origin) expressed in human HEK293T cells assessed as Gi protein activation measured after 2.5 mins by BRET assay relative to control. The class given is functional, cell-based. In outline: as §1

Chain of D(3) dopamine receptor (P35462 whole entry): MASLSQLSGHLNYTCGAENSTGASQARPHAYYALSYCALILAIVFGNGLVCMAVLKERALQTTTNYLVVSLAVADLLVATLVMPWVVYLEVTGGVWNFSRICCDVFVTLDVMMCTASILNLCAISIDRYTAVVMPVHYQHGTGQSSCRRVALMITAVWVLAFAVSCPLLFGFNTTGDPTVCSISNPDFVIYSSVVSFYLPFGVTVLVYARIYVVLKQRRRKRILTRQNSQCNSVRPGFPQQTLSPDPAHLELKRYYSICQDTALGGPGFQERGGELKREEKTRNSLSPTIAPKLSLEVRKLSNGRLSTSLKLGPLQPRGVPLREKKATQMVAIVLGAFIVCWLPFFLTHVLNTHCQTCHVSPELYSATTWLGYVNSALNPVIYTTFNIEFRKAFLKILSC
Chain of D(2) dopamine receptor (P14416 whole entry): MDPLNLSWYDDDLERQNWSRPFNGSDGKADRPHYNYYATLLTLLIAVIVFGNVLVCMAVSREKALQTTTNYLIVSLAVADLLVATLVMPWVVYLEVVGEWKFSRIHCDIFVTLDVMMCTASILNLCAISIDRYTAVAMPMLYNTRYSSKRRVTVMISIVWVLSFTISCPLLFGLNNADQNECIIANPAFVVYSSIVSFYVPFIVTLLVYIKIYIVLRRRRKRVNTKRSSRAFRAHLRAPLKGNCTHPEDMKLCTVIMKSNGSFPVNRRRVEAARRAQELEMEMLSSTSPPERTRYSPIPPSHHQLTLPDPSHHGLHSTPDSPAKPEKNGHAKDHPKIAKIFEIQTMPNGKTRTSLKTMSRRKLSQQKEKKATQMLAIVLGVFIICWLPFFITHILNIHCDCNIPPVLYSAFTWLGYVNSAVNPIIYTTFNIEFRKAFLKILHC

In the case of `COc1ccc(N2CCN(CCCN3C(=O)CCc4ccccc43)CC2)cc1`, the Ki is 20900 nM in assay [1], 8320 nM in [2] and 6.92 nM in assay [3]. For the same compound, the IC50 in assay [4] was 107 nM; in assay [5] it was 269 nM; in [6], 389 nM. The Emax in [7], in assay [8] and in [9] was 0% each time. Besides, the Ratio Ki is 1200 in assay [10] and 3020 in [11].
Turning to `O=C1CCc2ccccc2N1CCCN1CCN(c2ccccc2Cl)CC1`, the Ki in assay [1] is 138 nM; in assay [2] it was 60.3 nM; in assay [3] it was 0.603 nM; in [12] it was 0.513 nM. In addition, the Ratio Ki in [10] was determined as 100; in assay [11], 229.
On to `Cc1ccc(N2CCN(CCCN3C(=O)CCc4ccccc43)CC2)cc1`, for which the Ki in assay [1] was 5130 nM; in assay [2] it was 1700 nM; in assay [3] it was 0.977 nM. Further, the values for the IC50 in [4], in [5] and in assay [6] were 331 nM, 110 nM and 1230 nM, respectively. Moreover, the 50% effective concentration (EC50) in [13] is 16.2 nM. Further, the Emax in assay [7] was 0%; in assay [8], 0%; in assay [9] it was -30.2%. For the same compound, the Ratio Ki is 1740 in assay [10] and 5250 in [11].
As for `O=C1CCc2ccccc2N1CCCN1CCN(c2ccc(Cl)cc2)CC1`, the outcome in assay [14], in assay [15], in assay [16], in [17], in assay [18] and in [19] was Active. In addition, the Ki was 5500 nM in assay [1], 2450 nM in [2], 0.661 nM in [3] and 1.48 nM in assay [12]. Besides, the figures for the IC50 in assay [4], in assay [5] and in assay [6] were 380 nM, 251 nM and 10500 nM, respectively. Also, the EC50 in assay [13] was 51.3 nM. For the same compound, the Emax was 0% in assay [7], 0% in [8] and -43.4% in assay [9]. Moreover, the Ratio Ki worked out at 3720 in assay [10] and 8320 in assay [11].
Regarding `O=C1CCc2ccccc2N1CCCN1CCN(c2cccc(Cl)c2)CC1`, the Ki in assay [1] was 759 nM; in assay [2], 282 nM; in assay [3] it was 1.05 nM; in assay [12] it was 0.776 nM. Besides, the results for the Ratio Ki in assay [10] and in assay [11] were 269 and 724, respectively.
For `O=C1CCc2ccccc2N1CCCN1CCN(c2ccccn2)CC1`, the outcome in assay [14], in assay [15], in assay [16], in assay [17], in assay [18] and in assay [19] was Active. Moreover, the Ki was 2750 nM in assay [1], 2570 nM in assay [2] and 2.24 nM in [3]. In addition, the concentration for half-maximal inhibition (IC50) in assay [6] is 67.6 nM. Besides, the results for the Emax in [9], in assay [21] and in assay [23] were 0%, 46.2% and 26.6%, respectively. Moreover, the values for the EC50 in assay [20] and in assay [22] were 8.51 nM and 12.3 nM, respectively. Also, the Ratio Ki was 1150 in assay [10] and 1230 in assay [11].
